Test results published in ChEMBL document CHEMBL5303300, “EUbOPEN Chemogenomics Library - Multiplex” (2023).
“And” between values parts separate entries of the source, which are not always exact repeats. Equal values may be shown once.

System: U2OS
Assay: Multiplex assay against U2OS
Format: toxicity, cell-based
Settings: human, number of replicates 2
In short: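 Values for tubulin, mitochondrial-mass and membrane-permeability phenotypes are per cents of cells with healthy nuclei. These cells were identified by CellPathfinder machine-learning gating of live cells that had been stained at seeding with Hoechst33342, BioTracker Green Microtubule Cytoskeleton Dye, MitoTracker Red and Annexin V Alexa Fluor 680 and imaged on a CQ1 microscope at 37°C and 5% CO2 after compound addition. The gating first set Hoechst high-intensity objects apart from normal cells, then split normal cells into healthy, pyknosed or fragmented nuclei, and pyknosed cells into mitotic or apoptotic.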

[1] = 12 h, 1 µM, compound concentration 1 uM
[2] = 12 h, 10 µM, compound concentration 10 uM
[3] = 24 h, 1 µM, compound concentration 1 uM
[4] = 24 h, 10 µM, compound concentration 10 uM
[5] = 48 h, 1 µM, compound concentration 1 uM
[6] = 48 h, 10 µM, compound concentration 10 uM

Cc1cn(CCN2CCN(c3ccccc3-c3cc(C#N)cc(C(=O)NCCCN4CCCC4)c3)CC2)c2ccccc12
Population Apoptotic (%) [1]: 100% and 75% | Population Healthy Nuclei (%) [1]: 73% and 79% | Population Hoechst High Intensity Objects (%) [1]: 0% | Population Membrane Permeable-Phenotype (%) [1]: 8% and 10% | Population Mitochondria Different-Phenotype (%) [1]: 25% and 38% | Population Mitotic Cells (%) [1]: 0% and 25% | Population Normal (%) [1]: 100% | Population Pyknosed Nuclei (%) [1]: 10% and 16% | Population Tubulin-Different-Phenotype (%) [1]: 38% and 27% | Population Apoptotic (%) [2]: 100% and 82% | Population Fragmented Nuclei (%) [2]: 37% and 13% | Population Healthy Nuclei (%) [2]: 37% and 53% | Population Hoechst High Intensity Objects (%) [2]: 0% | Population Membrane Permeable-Phenotype (%) [2]: 33% and 41% | Population Mitochondria Different-Phenotype (%) [2]: 62% and 56% | Population Mitotic Cells (%) [2]: 0% and 17% | Population Normal (%) [2]: 100% | Population Pyknosed Nuclei (%) [2]: 25% and 33% | Population Tubulin-Different-Phenotype (%) [2]: 91% | Total Cell Count [2]: 64 and 135 | Population Apoptotic (%) [3]: 73% and 87% | Population Healthy Nuclei (%) [3]: 54% and 85% | Population Hoechst High Intensity Objects (%) [3]: 0% | Population Membrane Permeable-Phenotype (%) [3]: 8% and 7% | Population Mitochondria Different-Phenotype (%) [3]: 23% and 47% | Population Mitotic Cells (%) [3]: 26% and 12% | Population Normal (%) [3]: 100% | Population Pyknosed Nuclei (%) [3]: 24% and 12% | Population Tubulin-Different-Phenotype (%) [3]: 29% and 24% | Population Apoptotic (%) [4]: 90% and 88% | Population Fragmented Nuclei (%) [4]: 18% and 32% | Population Healthy Nuclei (%) [4]: 42% and 24% | Population Hoechst High Intensity Objects (%) [4]: 0% and 1% | Population Membrane Permeable-Phenotype (%) [4]: 65% and 35% | Population Mitochondria Different-Phenotype (%) [4]: 47% and 78% | Population Mitotic Cells (%) [4]: 9% and 12% | Population Normal (%) [4]: 99% and 98% | Population Pyknosed Nuclei (%) [4]: 39% and 43% | Population Tubulin-Different-Phenotype (%) [4]: 94% and 92% | Total Cell Count [4]: 162 and 59 | Population Apoptotic (%) [5]: 88% and 81% | Population Healthy Nuclei (%) [5]: 60% and 81% | Population Hoechst High Intensity Objects (%) [5]: 0% | Population Mitochondria Different-Phenotype (%) [5]: 11% and 26% | Population Mitotic Cells (%) [5]: 11% and 18% | Population Normal (%) [5]: 100% | Population Pyknosed Nuclei (%) [5]: 22% and 14% | Population Tubulin-Different-Phenotype (%) [5]: 24% and 31% | Population Apoptotic (%) [6]: 100% and 92% | Population Fragmented Nuclei (%) [6]: 17% and 50% | Population Hoechst High Intensity Objects (%) [6]: 0% and 1% | Population Membrane Permeable-Phenotype (%) [6]: 74% and 40% | Population Mitochondria Different-Phenotype (%) [6]: 48% and 20% | Population Mitotic Cells (%) [6]: 0% and 7% | Population Normal (%) [6]: 100% and 98% | Population Pyknosed Nuclei (%) [6]: 38% and 41% | Population Tubulin-Different-Phenotype (%) [6]: 94% and 80% | Total Cell Count [6]: 168 and 63

CNc1ncc2cc(-c3ccc(-c4cccc(C)n4)cc3Cl)c(=O)n(C[C@H]3OC[C@H](N)CO3)c2n1
Population Apoptotic (%) [1]: 75% and 70% | Population Healthy Nuclei (%) [1]: 33% and 85% | Population Hoechst High Intensity Objects (%) [1]: 0% | Population Mitochondria Different-Phenotype (%) [1]: 7% and 0% | Population Mitotic Cells (%) [1]: 25% and 29% | Population Normal (%) [1]: 100% and 99% | Population Pyknosed Nuclei (%) [1]: 19% and 10% | Population Tubulin-Different-Phenotype (%) [1]: 42% and 70% | Population Apoptotic (%) [2]: 60% and 36% | Population Fragmented Nuclei (%) [2]: 38% and 16% | Population Healthy Nuclei (%) [2]: 28% and 54% | Population Hoechst High Intensity Objects (%) [2]: 5% and 0% | Population Membrane Permeable-Phenotype (%) [2]: 15% and 11% | Population Mitotic Cells (%) [2]: 39% and 63% | Population Normal (%) [2]: 94% and 99% | Population Pyknosed Nuclei (%) [2]: 32% and 29% | Population Tubulin-Different-Phenotype (%) [2]: 50% and 38% | Population Apoptotic (%) [3]: 80% and 76% | Population Healthy Nuclei (%) [3]: 42% and 79% | Population Hoechst High Intensity Objects (%) [3]: 0% | Population Mitochondria Different-Phenotype (%) [3]: 5% and 1% | Population Mitotic Cells (%) [3]: 20% and 23% | Population Normal (%) [3]: 100% and 99% | Population Pyknosed Nuclei (%) [3]: 23% and 12% | Population Tubulin-Different-Phenotype (%) [3]: 50% and 75% | Population Apoptotic (%) [4]: 43% and 53% | Population Fragmented Nuclei (%) [4]: 31% and 17% | Population Healthy Nuclei (%) [4]: 20% and 51% | Population Hoechst High Intensity Objects (%) [4]: 6% and 1% | Population Mitochondria Different-Phenotype (%) [4]: 57% and 19% | Population Mitotic Cells (%) [4]: 56% and 46% | Population Normal (%) [4]: 93% and 98% | Population Pyknosed Nuclei (%) [4]: 47% and 31% | Population Tubulin-Different-Phenotype (%) [4]: 21% and 32% | Population Apoptotic (%) [5]: 75% and 83% | Population Healthy Nuclei (%) [5]: 54% and 80% | Population Hoechst High Intensity Objects (%) [5]: 0% | Population Membrane Permeable-Phenotype (%) [5]: 9% and 2% | Population Mitochondria Different-Phenotype (%) [5]: 4% and 1% | Population Mitotic Cells (%) [5]: 25% and 16% | Population Normal (%) [5]: 100% and 99% | Population Pyknosed Nuclei (%) [5]: 16% and 13% | Population Tubulin-Different-Phenotype (%) [5]: 73% and 79% | Population Apoptotic (%) [6]: 60% and 61% | Population Fragmented Nuclei (%) [6]: 45% and 16% | Population Hoechst High Intensity Objects (%) [6]: 5% and 1% | Population Mitotic Cells (%) [6]: 39% and 38% | Population Normal (%) [6]: 94% and 98% | Population Pyknosed Nuclei (%) [6]: 41% and 34% | Population Tubulin-Different-Phenotype (%) [6]: 44% and 50%

CNS(=O)(=O)c1ccc(N(C)C)c(Nc2ncnc3cc(OC)c(OC)cc23)c1
Population Apoptotic (%) [1]: 100% and 61% | Population Healthy Nuclei (%) [1]: 73% and 84% | Population Hoechst High Intensity Objects (%) [1]: 0% | Population Membrane Permeable-Phenotype (%) [1]: 0% | Population Mitochondria Different-Phenotype (%) [1]: 0% | Population Normal (%) [1]: 100% and 99% | Population Pyknosed Nuclei (%) [1]: 11% and 12% | Population Tubulin-Different-Phenotype (%) [1]: 73% and 87% | Population Apoptotic (%) [2]: 50% and 64% | Population Healthy Nuclei (%) [2]: 44% and 86% | Population Hoechst High Intensity Objects (%) [2]: 0% | Population Membrane Permeable-Phenotype (%) [2]: 3% and 2% | Population Mitochondria Different-Phenotype (%) [2]: 0% and 2% | Population Mitotic Cells (%) [2]: 50% and 35% | Population Normal (%) [2]: 100% | Population Pyknosed Nuclei (%) [2]: 20% and 10% | Population Tubulin-Different-Phenotype (%) [2]: 42% and 64% | Total Cell Count [2]: 59 and 156 | Population Apoptotic (%) [3]: 60% and 71% | Population Healthy Nuclei (%) [3]: 60% and 88% | Population Hoechst High Intensity Objects (%) [3]: 0% | Population Membrane Permeable-Phenotype (%) [3]: 5% and 1% | Population Mitochondria Different-Phenotype (%) [3]: 0% and 1% | Population Mitotic Cells (%) [3]: 40% and 28% | Population Normal (%) [3]: 100% | Population Pyknosed Nuclei (%) [3]: 16% and 9% | Population Tubulin-Different-Phenotype (%) [3]: 72% and 88% | Population Apoptotic (%) [4]: 87% and 63% | Population Healthy Nuclei (%) [4]: 66% and 82% | Population Hoechst High Intensity Objects (%) [4]: 0% | Population Membrane Permeable-Phenotype (%) [4]: 5% and 3% | Population Mitochondria Different-Phenotype (%) [4]: 5% and 1% | Population Mitotic Cells (%) [4]: 12% and 36% | Population Normal (%) [4]: 100% and 99% | Population Pyknosed Nuclei (%) [4]: 13% and 14% | Population Tubulin-Different-Phenotype (%) [4]: 51% and 64% | Population Apoptotic (%) [5]: 50% and 76% | Population Healthy Nuclei (%) [5]: 69% and 90% | Population Hoechst High Intensity Objects (%) [5]: 0% | Population Membrane Permeable-Phenotype (%) [5]: 4% and 0% | Population Mitochondria Different-Phenotype (%) [5]: 2% and 0% | Population Mitotic Cells (%) [5]: 50% and 23% | Population Normal (%) [5]: 100% | Population Pyknosed Nuclei (%) [5]: 10% and 5% | Population Tubulin-Different-Phenotype (%) [5]: 82% and 92% | Population Apoptotic (%) [6]: 83% and 66% | Population Healthy Nuclei (%) [6]: 52% and 78% | Population Hoechst High Intensity Objects (%) [6]: 0% | Population Membrane Permeable-Phenotype (%) [6]: 13% and 5% | Population Mitochondria Different-Phenotype (%) [6]: 1% and 5% | Population Mitotic Cells (%) [6]: 16% and 33% | Population Normal (%) [6]: 99% | Population Pyknosed Nuclei (%) [6]: 11% and 14% | Population Tubulin-Different-Phenotype (%) [6]: 58% and 68%

O=C1NC(=NCc2cccs2)SC1=Cc1ccc2ncccc2c1
Population Apoptotic (%) [1]: 100% and 60% | Population Healthy Nuclei (%) [1]: 68% and 89% | Population Hoechst High Intensity Objects (%) [1]: 0% | Population Membrane Permeable-Phenotype (%) [1]: 0% and 1% | Population Mitochondria Different-Phenotype (%) [1]: 0% and 1% | Population Normal (%) [1]: 100% | Population Pyknosed Nuclei (%) [1]: 9% and 6% | Population Tubulin-Different-Phenotype (%) [1]: 59% and 88% | Population Apoptotic (%) [2]: 71% and 81% | Population Healthy Nuclei (%) [2]: 57% and 85% | Population Hoechst High Intensity Objects (%) [2]: 0% | Population Membrane Permeable-Phenotype (%) [2]: 5% and 7% | Population Mitochondria Different-Phenotype (%) [2]: 0% and 4% | Population Mitotic Cells (%) [2]: 28% and 18% | Population Normal (%) [2]: 100% | Population Pyknosed Nuclei (%) [2]: 21% and 8% | Population Tubulin-Different-Phenotype (%) [2]: 31% and 33% | Population Apoptotic (%) [3]: 63% and 61% | Population Fragmented Nuclei (%) [3]: 11% and 4% | Population Healthy Nuclei (%) [3]: 66% and 89% | Population Hoechst High Intensity Objects (%) [3]: 0% | Population Membrane Permeable-Phenotype (%) [3]: 5% and 0% | Population Mitochondria Different-Phenotype (%) [3]: 0% | Population Mitotic Cells (%) [3]: 36% and 38% | Population Normal (%) [3]: 100% | Population Tubulin-Different-Phenotype (%) [3]: 67% and 82% | Population Apoptotic (%) [4]: 100% and 75% | Population Healthy Nuclei (%) [4]: 56% and 79% | Population Hoechst High Intensity Objects (%) [4]: 0% | Population Membrane Permeable-Phenotype (%) [4]: 0% and 3% | Population Mitochondria Different-Phenotype (%) [4]: 0% and 4% | Population Mitotic Cells (%) [4]: 0% and 25% | Population Normal (%) [4]: 100% | Population Pyknosed Nuclei (%) [4]: 26% and 15% | Population Tubulin-Different-Phenotype (%) [4]: 26% and 41% | Population Apoptotic (%) [5]: 92% and 73% | Population Healthy Nuclei (%) [5]: 57% and 88% | Population Hoechst High Intensity Objects (%) [5]: 0% | Population Membrane Permeable-Phenotype (%) [5]: 4% and 2% | Population Mitochondria Different-Phenotype (%) [5]: 0% | Population Normal (%) [5]: 100% | Population Tubulin-Different-Phenotype (%) [5]: 70% and 90% | Population Apoptotic (%) [6]: 84% | Population Fragmented Nuclei (%) [6]: 17% and 12% | Population Healthy Nuclei (%) [6]: 36% and 60% | Population Hoechst High Intensity Objects (%) [6]: 2% and 0% | Population Membrane Permeable-Phenotype (%) [6]: 6% and 4% | Population Mitotic Cells (%) [6]: 15% | Population Normal (%) [6]: 97% and 100% | Population Pyknosed Nuclei (%) [6]: 46% and 26% | Population Tubulin-Different-Phenotype (%) [6]: 60% and 55%
